# Test results taken from the M2OR odorant receptor database.
# Biological target: T1, OR2A7 (Homo sapiens) (UniProt Q96R45)
# T1 sequence (whole entry): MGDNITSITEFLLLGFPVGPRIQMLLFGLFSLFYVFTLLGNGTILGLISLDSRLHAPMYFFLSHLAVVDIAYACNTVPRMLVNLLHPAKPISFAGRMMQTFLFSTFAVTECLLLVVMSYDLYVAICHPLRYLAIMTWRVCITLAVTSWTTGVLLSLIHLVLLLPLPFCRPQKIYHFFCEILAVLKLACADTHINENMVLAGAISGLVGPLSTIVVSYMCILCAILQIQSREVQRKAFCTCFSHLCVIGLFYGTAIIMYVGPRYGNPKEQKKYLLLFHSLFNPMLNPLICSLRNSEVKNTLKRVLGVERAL
# Settings: stereoisomer not certain
# Procedure, shortened: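 Values were gathered from published papers (main text and supplementary material), with extra details requested from the original authors when needed, and checked for typos and inconsistencies. Each receptor–molecule pair is called responsive (active) if the original authors judged the measured signal statistically different from baseline, and non-responsive (inactive) otherwise. Assay methods varied by source, often transient mammalian cell-line luciferase assays. Recorded details include cell line, G-protein, co-transfected protein and tags.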
row,Compound,odorant receptor agonist call
1,CCCCCCCC(=O)OC,inactive
2,CCCCCCC(=O)[O-].[H+],inactive
3,CC(CC=O)c1ccccc1 (centres undefined),inactive
4,CCCCCCCCCCCCCCCCCC(=O)OCC,inactive
5,CC1=CCC2CC1C2(C)C (centres undefined),active
6,CCCC(=O)CC,inactive
7,CCCCCCCCCCCC(=O)OC,inactive
8,CCCCCCCCCCCCCCC(=O)O,inactive
9,CC(=O)O,inactive
10,COc1ccc2[nH]cc(CCNC(C)=O)c2c1,inactive
11,CCCCCCCCO,inactive
12,Cc1ccc(C(C)C)cc1,inactive
13,CC(C)(C)c1ccccc1,active
14,CCCCCCCCCCCCCC(=O)OC,inactive
15,CCCCCCCCCCCCCC(=O)O,inactive
16,CCCCCCCCCCCCCCCCCC(=O)OC,inactive
17,Cc1cccc(C)c1C,inactive
18,CCCCCCCCCCCC(=O)O,active
19,CCC(=O)O,inactive
20,CCC(C)CO (centres undefined),inactive
21,O=c1ccc2ccccc2o1,inactive
22,CCC(O)CC,inactive
23,CCCCCCCCCCCCCCCC(=O)OC,inactive
24,Cc1cnc(C)cn1,inactive
25,CCCCC(=O)C(C)=O,inactive
26,CCCCCCCC(=O)[O-].[H+],active
27,CCCCCCCCCC(=O)OC,inactive
28,CCCCCCCCCC(=O)OCC,inactive
29,CCCCCCCCCCCCCCCC(=O)OCC,inactive
